Assay results: ChEMBL document CHEMBL2016504, “New saccharin derivatives as tyrosinase inhibitors” (Bioorg Med Chem, 2012)

Experiments:
Musa x paradisiaca = experiment: Competitive inhibition of banana tyrosinase using catechol as substrate by Lineweaver-Burk plot analysis
How it was run: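 Banana PPO was partially purified: ammonium sulfate to 80% saturation, dialysis in 5 mM phosphate, then a Sepharose 4B-tyrosine-p-aminobenzoic acid affinity column eluted with 1 M NaCl, 5 mM phosphate, pH 7.0. Catechol oxidation was read as the rise in A420, in duplicate, corrected for non-enzymatic change. Ki and inhibition type came from Lineweaver–Burk 1/V vs 1/[S] plots at two inhibitor levels (0.01–0.20 mM).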

[1] = Inhibition of desert banana tyrosinase using p-cresol as substrate; set-up: species or system Musa acuminata

Row | Kic (Musa x paradisiaca) [µM] | Structure (SMILES) | also measured
1 | 9.81 | COc1ccc(NC(=S)Nc2ccc3c(c2)S(=O)(=O)NC3=O)cc1 | –
2 | 22 | O=C(Nc1ccc([N+](=O)[O-])cc1)Nc1ccc2c(c1)S(=O)(=O)NC2=O | –
3 | 10.7 | O=C1NS(=O)(=O)c2cc(NC(=S)Nc3ccccc3)ccc21 | –
4 | 5.85 | O=C(Nc1cccc(Cl)c1)Nc1ccc2c(c1)S(=O)(=O)NC2=O | –
5 | 14.8 | O=C1NS(=O)(=O)c2cc(NC(=S)Nc3ccc(F)cc3)ccc21 | –
6 | 13.7 | O=C1NS(=O)(=O)c2cc(NC(=S)Nc3cc(Cl)cc(Cl)c3)ccc21 | –
7 | 16.6 | COc1ccc(NC(=O)Nc2ccc3c(c2)S(=O)(=O)NC3=O)cc1 | –
8 | 12.1 | O=C(Nc1cccc(F)c1)Nc1ccc2c(c1)S(=O)(=O)NC2=O | –
9 | 19.5 | O=C1NS(=O)(=O)c2cc(NC(=S)Nc3ccc([N+](=O)[O-])cc3)ccc21 | –
10 | 13.6 | Nc1ccc2c(c1)S(=O)(=O)NC2=O | –
11 | 4.23 | O=C1NS(=O)(=O)c2cc(NC(=S)Nc3ccccc3F)ccc21 | –
12 | – | O=C1O[C@H]([C@@H](O)CO)C(O)=C1O [ASCORBIC ACID] | IC50 [1]: 437 µM; Ki [1]: 530 µM
13 | 3.95 | O=C1NS(=O)(=O)c2cc(NC(=S)Nc3cccc(I)c3)ccc21 | –
14 | – | O=S(O)S(=O)(=O)O [SODIUM METABISULFITE] | IC50 [1]: 65 µM
15 | 11.1 | O=C1NS(=O)(=O)c2cc(NC(=S)Nc3cccc(F)c3)ccc21 | –
16 | – | O[C@@H](CS)[C@@H](O)CS (relative stereo) [DITHIOTHREITOL] | IC50 [1]: 63 µM
17 | 14.9 | O=C(Nc1ccc(Cl)c(Cl)c1)Nc1ccc2c(c1)S(=O)(=O)NC2=O | –
18 | 15.6 | O=C(Nc1ccc(F)cc1)Nc1ccc2c(c1)S(=O)(=O)NC2=O | –
19 | 16.9 | O=C(Nc1cccc([N+](=O)[O-])c1)Nc1ccc2c(c1)S(=O)(=O)NC2=O | –
20 | – | N[C@@H](CS)C(=O)O [CYSTEINE] | IC50 [1]: 322 µM
21 | 16.2 | Cc1ccc(NC(=O)Nc2ccc3c(c2)S(=O)(=O)NC3=O)cc1 | –
22 | 14.1 | COc1cccc(NC(=O)Nc2ccc3c(c2)S(=O)(=O)NC3=O)c1 | –
23 | 40.2 | O=C(Nc1ccc(Cl)cc1)Nc1ccc2c(c1)S(=O)(=O)NC2=O | –
24 | 9.96 | Cc1ccc(NC(=S)Nc2ccc3c(c2)S(=O)(=O)NC3=O)cc1 | –
25 | 10.1 | O=C1NS(=O)(=O)c2cc(NC(=S)Nc3ccc(Cl)cc3Cl)ccc21 | –
26 | 13.4 | O=C(Nc1ccccc1)Nc1ccc2c(c1)S(=O)(=O)NC2=O | –
27 | 28.3 | O=C1NS(=O)(=O)c2cc(NC(=S)Nc3cccc(Cl)c3)ccc21 | –
28 | 35.1 | O=C(Nc1ccc2c(c1)S(=O)(=O)NC2=O)Nc1ccccc1F | –
